# Laboratory results as given in ChEMBL document CHEMBL3352122, “Design, synthesis and evaluation of 2-aminothiazole derivatives as sphingosine kinase inhibitors” (Bioorg Med Chem, 2014).
# Activity calls are given as the source filed them. The rule behind the calls is not given here.
# Biological target: T1, Sphingosine kinase 2 (Homo sapiens) (UniProt Q9NRA0)
# T1 sequence (whole entry): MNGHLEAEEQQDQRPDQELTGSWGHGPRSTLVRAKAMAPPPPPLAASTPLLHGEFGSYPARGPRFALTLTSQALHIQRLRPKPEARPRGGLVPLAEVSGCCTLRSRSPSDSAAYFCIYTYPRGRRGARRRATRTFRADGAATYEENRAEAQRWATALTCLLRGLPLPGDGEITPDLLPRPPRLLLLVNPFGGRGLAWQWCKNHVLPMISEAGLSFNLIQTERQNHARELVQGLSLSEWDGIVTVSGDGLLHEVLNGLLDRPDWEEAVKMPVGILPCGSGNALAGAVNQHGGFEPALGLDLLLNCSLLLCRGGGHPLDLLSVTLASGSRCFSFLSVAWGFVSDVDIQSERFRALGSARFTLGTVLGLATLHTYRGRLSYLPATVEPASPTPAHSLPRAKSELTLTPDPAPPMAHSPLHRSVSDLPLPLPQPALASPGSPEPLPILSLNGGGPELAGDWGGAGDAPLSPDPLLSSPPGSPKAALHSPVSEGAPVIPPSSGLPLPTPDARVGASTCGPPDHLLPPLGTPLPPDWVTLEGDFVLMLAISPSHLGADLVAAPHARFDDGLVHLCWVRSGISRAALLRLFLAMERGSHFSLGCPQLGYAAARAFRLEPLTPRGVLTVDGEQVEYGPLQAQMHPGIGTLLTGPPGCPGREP
# Experiment: Inhibition of human recombinant Sphk2 at 10 uM after 60 mins by ADP2 fluorescence intensity assay
# Conditions: not given
# Summary of the method: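 Human recombinant SphK2 (stock 0.5 mg/mL in Tris-HCl pH 8.0/imidazole/DTT/glycerol) pre-incubated 15 min at RT with compound at 10 µM or DMSO. Reaction with D-erythro-sphingosine and ATP ran 60 min at RT at 10–15% substrate conversion. ADP was read by Transcreener ADP² FI competitive fluorescence against an ATP/ADP standard curve. % inhibition vs DMSO given as mean ± SEM of five independent experiments, one-sample t-test.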
row,Compound,inhibition
1,OCc1ccc(Nc2nc(-c3ccc(Cl)cc3)cs2)cc1,inactive
2,Clc1ccc(-c2csc(Nc3ccc4c(c3)OCCO4)n2)cc1,inactive
3,Cc1csc(Nc2nc(-c3nccs3)cs2)n1,50%
4,COc1ccc(/C=C/C(=O)Nc2nccs2)cc1OC,26.5%
5,COc1cc(/C=C/C(=O)Nc2nccs2)cc(OC)c1OC,26.6%
6,CN(C)c1ccc(Nc2nc(-c3ccc(Cl)cc3)cs2)cc1,inactive
7,CSc1ccc(Nc2nc(-c3ccc(Cl)cc3)cs2)cc1,inactive
8,COc1cc(Nc2nc(-c3ccc(Cl)cc3)c(C)s2)cc(OC)c1OC,inactive
9,Oc1cccc(Nc2nc(-c3ccc(Cl)cc3)cs2)c1,inactive
10,COc1ccccc1Nc1nc(-c2ccc(Cl)cc2)cs1,inactive
11,COc1cc(Nc2nc(-c3ccc(Cl)cc3)cs2)cc(OC)c1OC,inactive
12,Cc1cc(CS(=O)(=O)c2ccccc2)cc(OCc2ccc(CN3CCC[C@@H]3CO)cc2)c1,14.7%
13,FC(F)(F)c1ccc(Nc2nc(-c3ccc(Cl)cc3)cs2)cc1,inactive
14,CSc1ccc(Nc2nc(-c3ccc(Cl)cc3)c(C)s2)cc1,inactive
15,Oc1ccccc1Nc1nc(-c2ccc(Cl)cc2)cs1,inactive
16,Cc1sc(Nc2ccc(O)cc2)nc1-c1ccc(Cl)cc1,inactive
17,COc1cc(/C=C/C(=O)Nc2nc(-c3ccc(Cl)cc3)cs2)cc(OC)c1OC,32%
18,Clc1ccc(-c2csc(Nc3ccc4c(c3)OCO4)n2)cc1,inactive
19,CC(C)c1ccc(Nc2nc(-c3ccc(Cl)cc3)cs2)cc1,inactive
20,Cc1csc(Nc2nc(-c3ccc(Cl)cc3)c(C)s2)n1,19.2%
21,FC(F)(F)c1cc(Nc2nc(-c3ccc(Cl)cc3)cs2)cc(C(F)(F)F)c1,inactive
22,COc1ccc(/C=C/C(=O)Nc2nc(-c3ccc(Cl)cc3)cs2)cc1OC,31.7%
23,Oc1ccc(Nc2nc(-c3ccc(Br)cc3)cs2)cc1,10.3%
24,COc1ccc(Nc2nc(-c3ccc(Cl)cc3)cs2)cc1OC,inactive

# Now from value to compound:
row,inhibition,Compound
1,inactive,CC(C)c1ccc(Nc2nc(C34CC5CC(CC(C5)C3)C4)cs2)cc1
2,inactive,COc1ccc(Nc2nc(C34CC5CC(CC(C5)C3)C4)cs2)cc1
3,inactive,COc1ccc(Nc2nc(C34CC5CC(CC(C5)C3)C4)cs2)cc1OC
4,20.8%,COc1cc(Nc2nc(C34CC5CC(CC(C5)C3)C4)cs2)cc(OC)c1OC
5,18.6%,CSc1ccc(Nc2nc(C34CC5CC(CC(C5)C3)C4)cs2)cc1
6,inactive,CSc1ccc(Nc2nc(C34CC5CC(CC(C5)C3)C4)c(C)s2)cc1
7,21.5%,COc1cc(Nc2nc(C34CC5CC(CC(C5)C3)C4)c(C)s2)cc(OC)c1OC
8,19%,COc1ccccc1Nc1nc(C23CC4CC(CC(C4)C2)C3)cs1
9,41.6%,COc1ccccc1Nc1nc(C23CC4CC(CC(C4)C2)C3)c(C)s1
10,41.3%,c1cc2c(cc1Nc1nc(C34CC5CC(CC(C5)C3)C4)cs1)OCO2
11,inactive,FC(F)(F)Oc1ccc(Nc2nc(-c3ccc(Cl)cc3)cs2)cc1
12,inactive,Oc1ccc(Nc2nc(-c3nccs3)cs2)cc1
13,31.7%,c1cc2c(cc1Nc1nc(C34CC5CC(CC(C5)C3)C4)cs1)OCCO2
14,inactive,COc1ccc(Nc2nc(-c3ccc(Cl)cc3)c(C)s2)cc1
15,20.9%,Cc1csc(Nc2nc(C34CC5CC(CC(C5)C3)C4)c(C)s2)n1
16,15.5%,Oc1ccc(Nc2nc(-c3ccc(Cl)cc3)cs2)cc1
17,inactive,COc1ccc(Nc2nc(-c3ccc(Cl)cc3)cs2)cc1
18,inactive,CN(C)c1ccc(Nc2nc(C34CC5CC(CC(C5)C3)C4)cs2)cc1

# Biological target: T2, Sphingosine kinase 2 (Homo sapiens, UniProt Q9NRA0)
# T2 sequence (Q9NRA0 whole entry): T1 sequence (whole entry)
# Experiment: Inhibition of human recombinant Sphk2 after 60 mins by ADP2 fluorescence intensity assay
# Conditions: not given
# Summary of the method: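 Recombinant human SphK2 pre-incubated 15 min at RT with inhibitor at eight increasing concentrations, then reacted with D-erythro-sphingosine and ATP for 60 min at RT, keeping substrate conversion at 10–15% within the linear range. […] IC50 was derived from the concentration–inhibition data.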
row,IC50 [µM],Compound
1,6.5,Cc1csc(Nc2nc(-c3nccs3)cs2)n1

# Tested on: not listed separately
# Experiment: Cytotoxicity against human U937 cells at 30 uM after 24 hrs by LDH release assay
# Assay type: cell-based
# Conditions: u-937, 24 h
# Summary of the method: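 U937 cells seeded at 1.5 × 10⁴ cells/well, then exposed 24 h to increasing compound concentrations or DMSO vehicle. After centrifugation (250 × g, 4 min), LDH in the supernatant was measured as loss of membrane integrity. Detergent-induced maximum release was set to 100%. Three experiments, mean ± SE.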
row,Compound,Activity [%]
1,Cc1csc(Nc2nc(-c3nccs3)cs2)n1,0.69
